Test results as given in ChEMBL document CHEMBL1151195, “New isoprenylated flavones, artochamins A--E, and cytotoxic principles from Artocarpus chama” (2004).
Converted amounts (≈) assume the structure as drawn.

Key:
SK-MEL-2 = test: Cytotoxicity against human SK-MEL-2 cells; assay type: functional; settings: read-out: ED50 (the source's name)
Method in brief: (§1)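 Growth inhibition in cultured human tumor cell lines. Compound stocks were made in DMSO and held at -70 °C, then diluted into culture medium to a final DMSO level of ≤1% (v/v).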

1A9 = test: Cytotoxicity against human 1A9 cells; assay type: functional; settings: read-out: ED50 (the source's name); method in brief: as §1
HCT-8 = test: Cytotoxicity against human HCT8 cells; assay type: functional; settings: read-out: ED50 (the source's name); method in brief: as §1
KB = test: Cytotoxicity against human KB cells; assay type: functional; settings: read-out: ED50 (the source's name); method in brief: as §1
MCF7 = test: Cytotoxicity against human MCF7 cells; assay type: functional; settings: read-out: ED50 (the source's name); method in brief: as §1
PC-3 = test: Cytotoxicity against human PC3 cells; assay type: functional; settings: read-out: ED50 (the source's name); method in brief: as §1
[1] = Cytotoxicity against human KBVIN cells; assay type: functional; settings: read-out: ED50 (the source's name); method in brief: as §1
MDA-MB-231 = test: Cytotoxicity against human MDA-MB-231 cells; assay type: functional; settings: read-out: ED50 (the source's name); method in brief: as §1
CAKI-1 = test: Cytotoxicity against human Caki1 cells; assay type: functional; settings: read-out: ED50 (the source's name); method in brief: as §1
A549 = test: Cytotoxicity against human A549 cells; assay type: functional; settings: read-out: ED50 (the source's name); method in brief: as §1
[2] = Cytotoxicity against human U87MG cells; assay type: functional, U-87MG ATCC; settings: U-87 MG, read-out: ED50 (the source's name); method in brief: as §1

| Compound | EC50 (SK-MEL-2) [µg/mL] | EC50 (1A9) [µg/mL] | EC50 (HCT-8) [µg/mL] | EC50 (KB) [µg/mL] | EC50 (MCF7) [µg/mL] | EC50 (PC-3) [µg/mL] | EC50 [1] [µg/mL] | EC50 (MDA-MB-231) [µg/mL] | EC50 (CAKI-1) [µg/mL] | EC50 (A549) [µg/mL] | EC50 [2] [µg/mL] |
| --- | --- | --- | --- | --- | --- | --- | --- | --- | --- | --- | --- |
| COc1cc2oc(-c3ccc(O)cc3O)c(CC=C(C)C)c(=O)c2c(O)c1/C=C/C(C)C [ARTOCARPIN] | 5.4 (≈ 12.4 µM) | 3.4 (≈ 7.79 µM) | 3.8 (≈ 8.71 µM) | 3.2 (≈ 7.33 µM) | 3.3 (≈ 7.56 µM) | 4.1 (≈ 9.39 µM) | 3.6 (≈ 8.25 µM) | 3.8 (≈ 8.71 µM) | 4.9 (≈ 11.2 µM) | 3.3 (≈ 7.56 µM) | 3.7 (≈ 8.48 µM) |
| CC1(C)C=Cc2c(cc(O)c3c(=O)cc(-c4ccc(O)c(O)c4)oc23)O1 [ARTOCHAMIN C] | 2.3 (≈ 6.53 µM) | 2 (≈ 5.68 µM) | 2.3 (≈ 6.53 µM) | 3.4 (≈ 9.65 µM) | 2.2 (≈ 6.24 µM) | 4.2 (≈ 11.9 µM) | 3.4 (≈ 9.65 µM) | 6.2 (≈ 17.6 µM) | 5.3 (≈ 15 µM) | 3 (≈ 8.51 µM) | 7.2 (≈ 20.4 µM) |
| CC(C)=CCc1c2c(c(O)c3c(=O)c4c(oc13)-c1c(O)cc(O)c3c1C(C4)C(C)(C)O3)C=CC(C)(C)O2 (centres undefined) [ARTONIN A] | – | – | – | – | 6.7 (≈ 13.3 µM) | – | – | – | – | 6.1 (≈ 12.1 µM) | – |
| CC(C)=CCc1c(-c2cc(O)c(O)cc2O)oc2c3c(cc(O)c2c1=O)OC(C)(C)C=C3 [ARTONIN E] | 4.3 (≈ 9.85 µM) | < 1.25 | 3.3 (≈ 7.56 µM) | 6.5 (≈ 14.9 µM) | 2.2 (≈ 5.04 µM) | 6.9 (≈ 15.8 µM) | > 10 | 3 (≈ 6.87 µM) | 9.7 (≈ 22.2 µM) | 8.5 (≈ 19.5 µM) | 6.4 (≈ 14.7 µM) |
| CC1(C)C=Cc2c(cc(O)c3c(=O)c4c(oc23)-c2c(O)cc(O)c3c2C(C4)C(C)(C)O3)O1 (centres undefined) [CYCLOARTOBILOXANTHONE] | – | – | – | – | 7.7 (≈ 17.7 µM) | – | – | – | – | 7.2 (≈ 16.6 µM) | – |
| COc1ccc2c(c1)OC(C=C(C)C)c1c-2oc2cc(O)c(/C=C/C(C)C)c(O)c2c1=O (centres undefined) [CYCLOARTOCARPIN A] | – | – | – | – | 6 (≈ 13.8 µM) | – | – | – | – | 6.6 (≈ 15.2 µM) | – |
